Among the data in the RNAGym collection of RNA variant scans (doi:10.1126/science.aae0568) are yeast fitness values, retold here.

The labels stand for the following.
B1: tRNA (parent)
chain: GUUCCGUUGGCGUAAUGGUAACGCGUCUCCCUCCUAAGGAGAAGACUGCGGGUUCGAGUCCCGUACGGAACG

This sample holds only a part of the variants without activity.

The series covers variants of B1. The series can be described thus: yeast fitness relative to wild type (ratio to wild type); higher = fitter; tRNA-Arg(CCU), competitive growth, 37 C, YPD. The method in brief:
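Genotype frequency changes were the basis for Darwinian fitness relative to wild type. The frequencies came from 100-nucleotide paired-end sequencing of gene amplicons from the start population and each end population of pooled yeast strains with tRNA-Arg(CCU) gene variants at the native locus. Competition ran in YPD at 37°C for 24 hours in six replicates, genotypes needed ≥ 100 starting reads, and estimates < 0.5 were set to 0.5.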
Consider C29U C31A A40C G52A C61A, for which the yeast fitness is not above 0.5.

As to C29G C31A A43C G67A, the yeast fitness is not above 0.5. Turning to C29G C49G A57G, the yeast fitness came out at 0.6. In the case of C29G C49G C60G, the yeast fitness is not above 0.5. For the variant C29U A65C A69C, the yeast fitness is not above 0.5. As for C29U C33G A69U, the yeast fitness is not above 0.5. Take C29G U35A U64C: the yeast fitness is not above 0.5. As to C29U A42U A43U C55G, the yeast fitness was determined as 0.545.

With C29U A45U A65C, the yeast fitness worked out at 0.544. For C29G C46U A57G, the yeast fitness is 0.642.

As to C29G G44C C49A U64C, the yeast fitness is not above 0.5. Take C29U A45C G63A: the yeast fitness worked out at 0.578. For the variant C29G C49A U64A, the yeast fitness was not above 0.5. Turning to C29G G44A G58C, the yeast fitness is not above 0.5. With C29G C46U, the yeast fitness is 0.611.

For the variant C29G C31G C46G C55U A65U, the yeast fitness was determined as 0.627. With C29G C49G G51U A57G, the yeast fitness was not above 0.5.

In the case of C29U A43U A70C, the yeast fitness is 1.01. For C29G C62U G68A, the yeast fitness amounted to 0.542. Turning to C29G C61U C66A, the yeast fitness is not above 0.5.

With C29G U32G G38A C46U A70U, the yeast fitness is not above 0.5. Consider C29U C33A, for which the yeast fitness amounted to 0.7. On to C29U C33G, for which the yeast fitness was 0.689.

C29U A40U U53A C60A A65G: the yeast fitness was not above 0.5. Take C29U C31A C66G G67U: the yeast fitness is not above 0.5. C29G G41A C61U: the yeast fitness is 0.531.

For the variant C29G C60A G67A, the yeast fitness is not above 0.5. For C29G C46U A57G C61U, the yeast fitness was not above 0.5.

Regarding C29G C55A A69U, the yeast fitness was not above 0.5. The value for C29G C33U G68A was not above 0.5. The value for C29G U35A A36C was not above 0.5; that for C29U C31U G41C was not above 0.5; that for C29U C30A U59G was not above 0.5. The value for C29G C34U A42G was not above 0.5; that for C29U A36U C61U was not above 0.5; that for C29U A42U A45C was 0.51. Consider C29G G58C, for which the yeast fitness was determined as 0.642.

For C29U A43G U53G G63A, the yeast fitness is not above 0.5. C29G U35A G58C C66U: the yeast fitness is not above 0.5.

Turning to C29G U64G, the yeast fitness amounted to 0.635. With C29G U64C, the yeast fitness came out at 0.688. The figure for C29G G48A G67C is not above 0.5; for C29U A43C G51A it is not above 0.5. As for C29G C55U A65C A70U, the yeast fitness is 0.532. For the variant C29G U35C G56A C62G, the yeast fitness is not above 0.5. As to C29G G41A U47G, the yeast fitness is not above 0.5.

With C29G C33A, the yeast fitness was determined as 0.641.

With C29G C33G, the yeast fitness was 0.59. With C29G U32C A36G, the yeast fitness came out at 0.597.

In the case of C29G C49U A65C, the yeast fitness was not above 0.5. The figure for C29U C30A A37U A57C is not above 0.5; for C29U C31U U54G G68C it is not above 0.5. Consider C29U C31U U54G G68A, for which the yeast fitness is not above 0.5. For C29U A43C, the yeast fitness came to 0.948. With C29U A43U, the yeast fitness came out at 1.04. In the case of C29G C55G, the yeast fitness was found to be 0.538.

On to C29G C55A, for which the yeast fitness was 0.577. As to C29G C31A G44C A65C, the yeast fitness was not above 0.5. The figure for C29G C60U G67A A69U is 0.588; for C29G U35A A36C C62A it is not above 0.5. For C29G G48C C61A, the yeast fitness is 0.564. Regarding C29G G52C A57U, the yeast fitness was not above 0.5. On to C29G U35A A36C G68A, for which the yeast fitness was not above 0.5. C29G G39C U47A: the yeast fitness was determined as 0.978. The figure for C29G C31A C55U A70U is not above 0.5; for C29U A45C U54A C55A it is not above 0.5; for C29G C31U A37U C62U A70G it is not above 0.5. On to C29U C31U C66U, for which the yeast fitness stood at 0.591. As for C29G C49U G58C, the yeast fitness came out at 0.558.

On to C29U, for which the yeast fitness came to 0.989. Regarding C29U A45C U53C C55U G56C C61A C66U, the yeast fitness was not above 0.5. On to C29U A43G G44A C46A, for which the yeast fitness is 0.609. Turning to C29G C31A U35C G67A, the yeast fitness is not above 0.5.

On to C29G G50A, for which the yeast fitness worked out at 0.605. For the variant C29U C31A G44A, the yeast fitness amounted to 0.885.

Consider C29U C31A C46U, for which the yeast fitness is 0.552. Turning to C29G C33G G41C C66U, the yeast fitness amounted to 0.607.

As for C29G C49A A70G, the yeast fitness was not above 0.5. Regarding C29G C49A A70C, the yeast fitness came to 0.538.

For the variant C29G G50C C66A, the yeast fitness came out at 0.518. Take C29U C30A A65U: the yeast fitness is not above 0.5.

With C29U C31U G41C A65G, the yeast fitness is 0.609. With C29U A65C C66G, the yeast fitness worked out at 0.57. The figure for C29G U32A C62A is 0.608.

On to C29G G38C C49U A65U, for which the yeast fitness is not above 0.5. The value for C29G G41C A65U was not above 0.5. For the variant C29U A57G C60G U64C, the yeast fitness is 0.609.

Regarding C29G U53G, the yeast fitness was not above 0.5. Turning to C29G U35A G58C, the yeast fitness is not above 0.5.

In the case of C29U C33A G38C, the yeast fitness is 0.638.

Regarding C29U C33A G38A, the yeast fitness was not above 0.5. With C29G C46G G48C, the yeast fitness turned out to be 0.533. For the variant C29G U32C A42C, the yeast fitness stood at 0.54.

C29U A70G: the yeast fitness is 0.887. The figure for C29U A36U A57G G58A is not above 0.5; for C29G C49A it is 0.664; for C29U C30U A43U A65U it is 0.588. In the case of C29U C30U A65G, the yeast fitness came to 0.704. In the case of C29G G56C, the yeast fitness is not above 0.5. On to C29U A37G G48C G67C, for which the yeast fitness was not above 0.5. As to C29U C33A C34U G51C U64A C66U A69C, the yeast fitness is not above 0.5. Turning to C29U A43C G50C C60A, the yeast fitness is 0.634. For C29G C49G G68C, the yeast fitness is not above 0.5.

Turning to C29U A37C, the yeast fitness came out at 0.894. C29G U32A U64A: the yeast fitness is not above 0.5. As for C29U A57C, the yeast fitness was 0.611.

C29U C30U G63A: the yeast fitness worked out at 0.514. Take C29U A40G C60G: the yeast fitness is not above 0.5. For C29G C34U U59C, the yeast fitness stood at 0.631. C29G C49G G63C: the yeast fitness was not above 0.5. C29U A42U A43U A57C A70G: the yeast fitness came to 0.577.

Turning to C29U C33G G44C U64C, the yeast fitness was not above 0.5. As to C29U A43G C66U, the yeast fitness stood at 0.598. For the variant C29G G41A, the yeast fitness amounted to 0.723. With C29G G48A A65G C66U, the yeast fitness was not above 0.5. C29G C49U G63A: the yeast fitness was found to be 0.513. For C29U C31U U54G A65U G67A, the yeast fitness was determined as 0.565.

Turning to C29G C34U G52A C60U, the yeast fitness was 0.548. For C29U A69C, the yeast fitness worked out at 0.939. Regarding C29U A45C C60A, the yeast fitness worked out at 0.598. As for C29U A43C G63A, the yeast fitness came to 0.699. For C29G G51A A69U, the yeast fitness is not above 0.5. Turning to C29G U32C A70C, the yeast fitness came to 0.555. Consider C29G U47A C66A, for which the yeast fitness amounted to 0.532. With C29G C46A G68A, the yeast fitness is not above 0.5. The value for C29U A42U A43U C55G C62G was not above 0.5; that for C29U A37G C61G A69U was not above 0.5.

As for C29G C49G G56A, the yeast fitness was not above 0.5. The figure for C29G G50A A57U A70U is not above 0.5; for C29U C31G G38A G51A G58C it is not above 0.5. In the case of C29G G41A A57G, the yeast fitness is not above 0.5. As to C29G C31A U47A U59A C60U C62G C66U, the yeast fitness was not above 0.5. C29G C34G C60G: the yeast fitness turned out to be 0.562. On to C29G G48A U59C, for which the yeast fitness is not above 0.5. In the case of C29G U35A A42U, the yeast fitness was not above 0.5.

For the variant C29G C34G, the yeast fitness amounted to 0.563.

For C29U C33A G38A G58C A65U, the yeast fitness is not above 0.5.

Turning to C29G U59G U64C, the yeast fitness worked out at 0.549. C29G U32C C61G C66G: the yeast fitness is not above 0.5. The figure for C29G U47A G48A is 0.553; for C29U C33A C34U C46G it is not above 0.5; for C29G G39C A65C it is 0.546. Turning to C29G U35C U54C U64C, the yeast fitness was not above 0.5. C29G G52C A57U A65G: the yeast fitness was not above 0.5.

For the variant C29G C46U C66U, the yeast fitness worked out at 0.606.

On to C29G C60U, for which the yeast fitness came out at 0.576.

Consider C29U C31U U54G A65C G67A, for which the yeast fitness turned out to be 0.549. C29U A43U C46A C61G G68A: the yeast fitness came out at 0.567.

As to C29G U35C U54C C61A, the yeast fitness is not above 0.5. With C29G G68C, the yeast fitness was found to be 0.595. Consider C29G U35C G38C A57G, for which the yeast fitness was not above 0.5. As to C29G G39C, the yeast fitness was found to be 0.852. As for C29G U47G A57G A69U, the yeast fitness is not above 0.5. On to C29G C33U G50A A70C, for which the yeast fitness is not above 0.5. C29G C46U G56A: the yeast fitness is not above 0.5. C29U A40U G56C: the yeast fitness amounted to 0.552. Consider C29G G44A, for which the yeast fitness amounted to 0.593. Take C29G U32A A65U: the yeast fitness was not above 0.5. In the case of C29U A43U A69C, the yeast fitness is 0.735. For the variant C29U A65U, the yeast fitness stood at 0.754. As to C29G G48C C60G, the yeast fitness came to 0.515. Take C29U C31U: the yeast fitness was found to be 0.846.

For C29G C33G U35G G44A A57G C66U A69U, the yeast fitness was not above 0.5. With C29G U35G A42G C61U, the yeast fitness was not above 0.5. With C29U A36G U54C, the yeast fitness turned out to be 0.542. The figure for C29U C31A G38C is not above 0.5.

On to C29G C49G C55A, for which the yeast fitness was not above 0.5.
